Reference: ChEMBL document CHEMBL1122268, “Mechanism of action of 2',5-difluoro-1-arabinosyluracil” (J Med Chem, 1983)
One block for each molecule: values may come before it.

Key:
[1] = biological target: Lacticaseibacillus casei; assay: Inhibition of dTMP synthetase in the absence of CH2-H4 folate Lactobacillus casei; format: functional
[2] = tested on: P815; assay: The growth inhibition of P815 cell line; format: functional, cell-based; details: Mus musculus
[3] = tested on: S49; assay: Reduction of deoxy-Thymidinetriphosphate pool after 1 hour incubation in S-49 cells(2 X 10e 5) at a concentration of 16.5 uM; format: functional, Mus musculus
In short: (§1)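 Mouse lymphoma S-49 suspension cultures at 2 × 10^5 cells/mL in DMEM with 10% heat-inactivated horse serum, 37 °C, exposed to 16.5 μM drug; dATP, dCTP, dGTP, dTTP pool sizes measured at 1 h (dTTP also 4 h), expressed as percent of original value.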

[4] = tested on: S49; assay: Reduction of deoxy-Cytidinetriphosphate pool after 1 hour incubation in S-49 cells(2 X 10e 5) at a concentration of 16.5 uM; format: functional, Mus musculus; in short: as §1
[5] = tested on: S49; assay: Reduction of deoxy-Thymidinetriphosphate pool after 4 hour incubation in S-49 cells(2 X 10e 5) at a concentration of 16.5 uM; format: functional, Mus musculus; in short: as §1
[6] = tested on: S49; assay: Reduction of deoxy-Adenosinetriphosphate pool after 1 hour incubation in S-49 cells(2 X 10e 5) at a concentration of 16.5 uM; format: functional, Mus musculus; in short: as §1
[7] = tested on: S49; assay: Reduction of deoxy-[…] pool after 1 hour incubation in S-49 cells(2 X 10e 5) at a concentration of 16.5 uM; format: functional, Mus musculus; in short: as §1
[8] = tested on: Thymidylate synthase (Lactobacillus casei); assay: Rate constant for the inactivation of DTMP synthetase in the presence of cofactor CH2-H4 folate
[9] = tested on: S49; assay: The growth inhibition of thymidine kinase deficient S-49 cells; format: functional, cell-based; details: Mus musculus
In short: (§2)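 S-49 or thymidine kinase-deficient S-49/TK⁻ cells in 1 mL DMEM with 10% heat-inactivated horse serum plus inhibitor, 37 °C, 10% CO2, 72 h; cell density counted daily by Coulter counter; EC50 = concentration halving growth rate relative to untreated controls.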

[10] = tested on: S49; assay: The growth inhibition of S-49 mouse lymphoma cells; format: functional, cell-based; in short: as §2
[11] = tested on: L5178Y; assay: The growth inhibition of L5178Y cell line; format: functional, cell-based; details: Mus musculus

- Ki [1]: 2.3 µM
Compound: O=c1ccn([C@H]2C[C@H](O)[C@@H](COP(=O)(O)O)O2)c(=O)[nH]1 [DEOXYURIDINE MONOPHOSPHATE]

- Rate constant [8]: 2.4 min⁻¹
Compound: O=c1[nH]c(=O)n([C@H]2O[C@@H](CO)[C@H](O)[C@H]2F)cc1F
- EC50 [2]: 2.6 µM
- Decrease [3]: 80%
- Increase [4]: 172%
- Decrease [5]: 40%
- Decrease [6]: 90%
- Decrease [7]: < 20%
- EC50 [9]: 400 µM
- EC50 [10]: 3.3 µM
- EC50 [11]: 3.8 µM

- Ki [1]: 0.19 µM
Compound: O=c1[nH]c(=O)n([C@H]2C[C@H](O)[C@@H](COP(=O)(O)O)O2)cc1Cl

- Ki [1]: 3.3 µM
Compound: O=c1[nH]c(=O)n([C@@H]2O[C@H](COP(=O)(O)O)[C@@H](O)[C@@H]2F)cc1F
